# Tested on: Pseudomonas aeruginosa
# Assay: Ratio of compound to amoxicilline activity against Pseudomonas aeruginosa at 5 mg/ml after 24 to 48 hrs by agar diffusion technique
# Assay type: functional
# Details: not given
row,Compound,Ratio
1,CC(=N\NC(=O)c1oc2ccccc2c1C)/C(Cl)=N/Nc1ccc([N+](=O)[O-])cc1,0.25
2,COc1ccc(N/N=C(Cl)/C(C)=N/NC(=O)c2oc3ccccc3c2C)cc1,0

# Tested on: Pseudomonas aeruginosa
# Assay: Antibacterial activity against Pseudomonas aeruginosa at 5 mg/ml after 24 to 48 hrs by agar diffusion technique
# Assay type: functional
# Details: read-out: IZ
# How it was run: (§1)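 Hole-plate diffusion on nutrient agar (pH 6.2) seeded with clinical bacterial isolates. 1 cm wells were filled with 100 of a 5 mg/ml DMSO solution, with DMSO-only control wells and amoxicilline as the reference. Plates were held at 4 °C for 1 h, then incubated at 37 °C. Inhibition zone diameter was read after 24–48 h.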
row,Compound,zone of inhibition at 5000 µg/mL [mm]
1,CC(=N\NC(=O)c1oc2ccccc2c1C)/C(Cl)=N/Nc1ccc([N+](=O)[O-])cc1,5

# Tested on: Syncephalastrum racemosum
# Assay: Ratio of compound to grisofulvin activity against Syncephalastrum racemosum at 5 mg/ml after 24 to 48 hrs by agar diffusion technique
# Assay type: functional
# Details: not given
row,Compound,Ratio
1,CC(=N\NC(=O)c1oc2ccccc2c1C)/C(Cl)=N/Nc1ccc([N+](=O)[O-])cc1,0
2,COc1ccc(N/N=C(Cl)/C(C)=N/NC(=O)c2oc3ccccc3c2C)cc1,0

# Tested on: Candida albicans
# Assay: Antifungal activity against Candida albicans at 5 mg/ml after 24 to 48 hrs by agar diffusion technique
# Assay type: functional
# Details: read-out: IZ
# How it was run: (§2)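 Clinical fungal or yeast isolates were seeded on malt extract agar (pH 5.4). 1 cm holes received 100 of test solution at 5 mg/ml in DMSO, with DMSO control holes and griseofulvin as the standard. Plates sat 1 h at 4 °C, then were incubated at 28 °C. Zone diameters were measured at 24–48 h.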
row,Compound,zone of inhibition at 5000 µg/mL [mm]
1,CC(=N\NC(=O)c1oc2ccccc2c1C)/C(Cl)=N/Nc1ccc([N+](=O)[O-])cc1,12
2,COc1ccc(N/N=C(Cl)/C(C)=N/NC(=O)c2oc3ccccc3c2C)cc1,10

# Tested on: Escherichia coli
# Assay: Antibacterial activity against Escherichia coli at 5 mg/ml after 24 to 48 hrs by agar diffusion technique
# Assay type: functional
# Details: read-out: IZ
# How it was run: as §1
row,Compound,zone of inhibition at 5000 µg/mL [mm]
1,CC(=N\NC(=O)c1oc2ccccc2c1C)/C(Cl)=N/Nc1ccc([N+](=O)[O-])cc1,10

# Tested on: Candida albicans
# Assay: Ratio of compound to grisofulvin activity against Candida albicans at 5 mg/ml after 24 to 48 hrs by agar diffusion technique
# Assay type: functional
# Details: not given
row,Compound,Ratio
1,CC(=N\NC(=O)c1oc2ccccc2c1C)/C(Cl)=N/Nc1ccc([N+](=O)[O-])cc1,1.2
2,COc1ccc(N/N=C(Cl)/C(C)=N/NC(=O)c2oc3ccccc3c2C)cc1,1

# Tested on: Bacillus subtilis
# Assay: Ratio of compound to amoxicilline activity against Bacillus subtilis at 5 mg/ml after 24 to 48 hrs by agar diffusion technique
# Assay type: functional
# Details: not given
row,Compound,Ratio
1,CC(=N\NC(=O)c1oc2ccccc2c1C)/C(Cl)=N/Nc1ccc([N+](=O)[O-])cc1,0.25
2,COc1ccc(N/N=C(Cl)/C(C)=N/NC(=O)c2oc3ccccc3c2C)cc1,0

# Tested on: Aspergillus fumigatus
# Assay: Ratio of compound to grisofulvin activity against Aspergillus fumigatus at 5 mg/ml after 24 to 48 hrs by agar diffusion technique
# Assay type: functional
# Details: not given
row,Compound,Ratio
1,CC(=N\NC(=O)c1oc2ccccc2c1C)/C(Cl)=N/Nc1ccc([N+](=O)[O-])cc1,0.56
2,COc1ccc(N/N=C(Cl)/C(C)=N/NC(=O)c2oc3ccccc3c2C)cc1,0

# Tested on: Staphylococcus aureus
# Assay: Antibacterial activity against Staphylococcus aureus at 5 mg/ml after 24 to 48 hrs by agar diffusion technique
# Assay type: functional
# Details: read-out: IZ
# How it was run: as §1
row,Compound,zone of inhibition at 5000 µg/mL [mm]
1,CC(=N\NC(=O)c1oc2ccccc2c1C)/C(Cl)=N/Nc1ccc([N+](=O)[O-])cc1,12

# Tested on: Aspergillus fumigatus
# Assay: Antifungal activity against Aspergillus fumigatus at 5 mg/ml after 24 to 48 hrs by agar diffusion technique
# Assay type: functional
# Details: read-out: IZ
# How it was run: as §2
row,Compound,zone of inhibition at 5000 µg/mL [mm]
1,CC(=N\NC(=O)c1oc2ccccc2c1C)/C(Cl)=N/Nc1ccc([N+](=O)[O-])cc1,14

# Tested on: Staphylococcus aureus
# Assay: Ratio of compound to amoxicilline activity against Staphylococcus aureus at 5 mg/ml after 24 to 48 hrs by agar diffusion technique
# Assay type: functional
# Details: not given
row,Compound,Ratio
1,CC(=N\NC(=O)c1oc2ccccc2c1C)/C(Cl)=N/Nc1ccc([N+](=O)[O-])cc1,0.4
2,COc1ccc(N/N=C(Cl)/C(C)=N/NC(=O)c2oc3ccccc3c2C)cc1,0

# Tested on: Escherichia coli
# Assay: Ratio of compound to amoxicilline activity against Escherichia coli at 5 mg/ml after 24 to 48 hrs by agar diffusion technique
# Assay type: functional
# Details: not given
row,Compound,Ratio
1,CC(=N\NC(=O)c1oc2ccccc2c1C)/C(Cl)=N/Nc1ccc([N+](=O)[O-])cc1,0.36
2,COc1ccc(N/N=C(Cl)/C(C)=N/NC(=O)c2oc3ccccc3c2C)cc1,0

# Tested on: Geotrichum candidum
# Assay: Ratio of compound to grisofulvin activity against Geotrichum candidum at 5 mg/ml after 24 to 48 hrs by agar diffusion technique
# Assay type: functional
# Details: not given
row,Compound,Ratio
1,CC(=N\NC(=O)c1oc2ccccc2c1C)/C(Cl)=N/Nc1ccc([N+](=O)[O-])cc1,0.5
2,COc1ccc(N/N=C(Cl)/C(C)=N/NC(=O)c2oc3ccccc3c2C)cc1,0

# Tested on: Bacillus subtilis
# Assay: Antibacterial activity against Bacillus subtilis at 5 mg/ml after 24 to 48 hrs by agar diffusion technique
# Assay type: functional
# Details: read-out: IZ
# How it was run: as §1
row,Compound,zone of inhibition at 5000 µg/mL [mm]
1,CC(=N\NC(=O)c1oc2ccccc2c1C)/C(Cl)=N/Nc1ccc([N+](=O)[O-])cc1,6

# Tested on: Geotrichum candidum
# Assay: Antifungal activity against Geotrichum candidum at 5 mg/ml after 24 to 48 hrs by agar diffusion technique
# Assay type: functional
# Details: read-out: IZ
# How it was run: as §2
row,Compound,zone of inhibition at 5000 µg/mL [mm]
1,CC(=N\NC(=O)c1oc2ccccc2c1C)/C(Cl)=N/Nc1ccc([N+](=O)[O-])cc1,5
